{"source": "ChEMBL document CHEMBL4257483", "about": "“Design, synthesis and bioactivities of phenithionate analogues or derivatives for anti-schistosomiasis” (Medchemcomm, 2018)", "key": {"Schistosoma japonicum [1]": {"test_system": "Schistosoma japonicum", "experiment": "Antischistosomal activity against Schistosoma japonicum infected in mouse at 25 mg/kg/day, po treated for 5 days measured after day 8 post last dose by ELISA", "format": "functional, organism-based", "procedure,_shortened": "(§1)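 Male mice (20–22 g) infected via abdominal skin with 120–140 S. japonicum cercariae. From day 35 post-infection, dosed orally once daily for 5 days. Venous blood then clotted and centrifuged 15 min at 3500 rpm. Serum tested by triple dot ELISA and scored by spot colour: brown +++, yellow ++, slight yellow +, colourless –. DMSO blank.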"}, "Schistosoma mansoni": {"test_system": "Schistosoma mansoni", "experiment": "Antischistosomal activity against Schistosoma mansoni imago derived from infected mouse at 20 ug/ml after 72 hrs", "format": "functional, organism-based"}, "Schistosoma haematobium": {"test_system": "Schistosoma haematobium", "experiment": "Antischistosomal activity against Schistosoma haematobium imago derived from infected mouse at 20 ug/ml after 72 hrs", "format": "functional, organism-based"}, "Schistosoma japonicum [2]": {"test_system": "Schistosoma japonicum", "experiment": "Antischistosomal activity against Schistosoma japonicum infected in mouse at 25 mg/kg/day, po treated for 5 days measured after day 4 post last dose by ELISA", "format": "functional, organism-based", "procedure,_shortened": "as §1"}, "Schistosoma japonicum [3]": {"test_system": "Schistosoma japonicum", "experiment": "Antischistosomal activity against Schistosoma japonicum infected in mouse at 25 mg/kg/day, po treated for 5 days measured after day 6 post last dose by ELISA", "format": "functional, organism-based", "procedure,_shortened": "as §1"}, "Schistosoma japonicum [4]": {"test_system": "Schistosoma japonicum", "experiment": "Antischistosomal activity against Schistosoma japonicum infected in mouse at 25 mg/kg/day, po treated for 5 days measured after day 1 post last dose by ELISA", "format": "functional, organism-based", "procedure,_shortened": "as §1"}, "Schistosoma japonicum [5]": {"test_system": "Schistosoma japonicum", "experiment": "Antischistosomal activity against Schistosoma japonicum infected in mouse at 50 mg/kg/day, po treated for 5 days measured after day 9 post last dose by ELISA", "format": "functional, organism-based", "procedure,_shortened": "as §1"}, "Schistosoma japonicum [6]": {"test_system": "Schistosoma japonicum", "experiment": "Antischistosomal activity against Schistosoma japonicum infected in mouse at 25 mg/kg/day, po treated for 5 days measured after day 5 post last dose by ELISA", "format": "functional, organism-based", "procedure,_shortened": "as §1"}, "Schistosoma japonicum [7]": {"test_system": "Schistosoma japonicum", "experiment": "Antischistosomal activity against Schistosoma japonicum infected in mouse at 25 mg/kg/day, po treated for 5 days measured after day 7 post last dose by ELISA", "format": "functional, organism-based", "procedure,_shortened": "as §1"}, "Schistosoma japonicum [8]": {"test_system": "Schistosoma japonicum", "experiment": "Antischistosomal activity against Schistosoma japonicum infected in mouse at 50 mg/kg/day, po treated for 5 days measured after day 3 post last dose by ELISA", "format": "functional, organism-based", "procedure,_shortened": "as §1"}, "Schistosoma japonicum [9]": {"test_system": "Schistosoma japonicum", "experiment": "Antischistosomal activity against Schistosoma japonicum larva derived from infected mouse assessed as reduction in larva viability after 72 hrs", "format": "functional, organism-based", "procedure,_shortened": "(§2)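 Worms perfused with cold heparinised HBSS from mice infected percutaneously with S. japonicum cercariae: larvae at 15 days post-infection (260–280 cercariae), adults at 35 days (120–140 cercariae). Five male and female worms per well in 10% calf serum RPMI 1640 with penicillin, streptomycin and amphotericin B. Preincubated 4 h at 37 °C, 5% CO2, then compounds added and viability recorded over 72 h. IC50 taken at 50% survival. DMSO blank.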"}, "Schistosoma japonicum [10]": {"test_system": "Schistosoma japonicum", "experiment": "Antischistosomal activity against Schistosoma japonicum infected in mouse at 25 mg/kg/day, po treated for 5 days measured after day 2 post last dose by ELISA", "format": "functional, organism-based", "procedure,_shortened": "as §1"}, "Schistosoma japonicum [11]": {"test_system": "Schistosoma japonicum", "experiment": "Antischistosomal activity against Schistosoma japonicum infected in mouse at 50 mg/kg/day, po treated for 5 days measured after day 7 post last dose by ELISA", "format": "functional, organism-based", "procedure,_shortened": "as §1"}, "[12]": {"experiment": "Dissociation constant, pKa of the compound", "format": "physicochemical"}, "[13]": {"experiment": "Acute toxicity in po dosed mouse infected with Schistosoma japonicum treated for 5 days", "format": "organism-based", "conditions": "in vivo"}, "Schistosoma japonicum [14]": {"test_system": "Schistosoma japonicum", "experiment": "Antischistosomal activity against Schistosoma japonicum imago derived from infected mouse at 20 ug/ml after 72 hrs", "format": "functional, organism-based", "procedure,_shortened": "as §2"}, "Schistosoma japonicum [15]": {"test_system": "Schistosoma japonicum", "experiment": "Antischistosomal activity against Schistosoma japonicum infected in mouse at 50 mg/kg/day, po treated for 5 days measured after day 6 post last dose by ELISA", "format": "functional, organism-based", "procedure,_shortened": "as §1"}, "Schistosoma japonicum [16]": {"test_system": "Schistosoma japonicum", "experiment": "Antischistosomal activity against Schistosoma japonicum infected in mouse at 50 mg/kg/day, po treated for 5 days measured after day 8 post last dose by ELISA", "format": "functional, organism-based", "procedure,_shortened": "as §1"}, "Schistosoma japonicum [17]": {"test_system": "Schistosoma japonicum", "experiment": "Antischistosomal activity against Schistosoma japonicum infected in mouse at 50 mg/kg/day, po treated for 5 days measured after day 5 post last dose by ELISA", "format": "functional, organism-based", "procedure,_shortened": "as §1"}, "Schistosoma japonicum [18]": {"test_system": "Schistosoma japonicum", "experiment": "Antischistosomal activity against Schistosoma japonicum infected in mouse at 50 mg/kg/day, po treated for 5 days measured after day 4 post last dose by ELISA", "format": "functional, organism-based", "procedure,_shortened": "as §1"}, "Schistosoma japonicum [19]": {"test_system": "Schistosoma japonicum", "experiment": "Antischistosomal activity against Schistosoma japonicum infected in mouse at 50 mg/kg/day, po treated for 5 days measured after day 1 post last dose by ELISA", "format": "functional, organism-based", "procedure,_shortened": "as §1"}, "Schistosoma japonicum [20]": {"test_system": "Schistosoma japonicum", "experiment": "Antischistosomal activity against Schistosoma japonicum infected in mouse at 50 mg/kg/day, po treated for 5 days measured after day 2 post last dose by ELISA", "format": "functional, organism-based", "procedure,_shortened": "as §1"}, "Schistosoma japonicum [21]": {"test_system": "Schistosoma japonicum", "experiment": "Antischistosomal activity against Schistosoma japonicum infected in mouse at 25 mg/kg/day, po treated for 5 days measured after day 3 post last dose by ELISA", "format": "functional, organism-based", "procedure,_shortened": "as §1"}, "Schistosoma japonicum [22]": {"test_system": "Schistosoma japonicum", "experiment": "Antischistosomal activity against Schistosoma japonicum infected in mouse at 25 mg/kg/day, po treated for 5 days measured after day 9 post last dose by ELISA", "format": "functional, organism-based", "procedure,_shortened": "as §1"}, "[23]": {"experiment": "Lipid/water partition coefficient, log P of the compound", "format": "physicochemical"}, "Schistosoma japonicum [24]": {"test_system": "Schistosoma japonicum", "experiment": "Antischistosomal activity against Schistosoma japonicum imago derived from infected mouse assessed as reduction in imago viability after 72 hrs", "format": "functional, organism-based", "procedure,_shortened": "as §2"}}, "note": "Active and inactive are the calls of the source. No cut-off for these calls is given here."}
{"smiles": "O=[N+]([O-])c1ccc(Oc2ccc(NC(=S)Oc3ccc(O)cc3)cc2)cc1", "values": [{"measurement": "Activity", "setting": "Schistosoma japonicum [1]", "value": "inactive"}, {"measurement": "Activity", "setting": "Schistosoma mansoni", "value": "inactive"}, {"measurement": "Activity", "setting": "Schistosoma haematobium", "value": "inactive"}, {"measurement": "Activity", "setting": "Schistosoma japonicum [2]", "value": "Active"}, {"measurement": "Activity", "setting": "Schistosoma japonicum [3]", "value": "Active"}, {"measurement": "Activity", "setting": "Schistosoma japonicum [4]", "value": "Active"}, {"measurement": "Activity", "setting": "Schistosoma japonicum [5]", "value": "inactive"}, {"measurement": "Activity", "setting": "Schistosoma japonicum [6]", "value": "Active"}, {"measurement": "Activity", "setting": "Schistosoma japonicum [7]", "value": "Active"}, {"measurement": "Activity", "setting": "Schistosoma japonicum [8]", "value": "Active"}, {"measurement": "IC50", "setting": "Schistosoma japonicum [9]", "value": 6.38, "unit": "µg/mL"}, {"measurement": "Activity", "setting": "Schistosoma japonicum [10]", "value": "Active"}, {"measurement": "Activity", "setting": "Schistosoma japonicum [11]", "value": "inactive"}, {"measurement": "pKa", "setting": "[12]", "value": 9.23}, {"measurement": "LD50 at 120 h", "setting": "[13]", "value": 275, "unit": "mg/kg"}, {"measurement": "Activity", "setting": "Schistosoma japonicum [14]", "value": "Active"}, {"measurement": "Activity", "setting": "Schistosoma japonicum [15]", "value": "inactive"}, {"measurement": "Activity", "setting": "Schistosoma japonicum [16]", "value": "inactive"}, {"measurement": "Activity", "setting": "Schistosoma japonicum [17]", "value": "Active"}, {"measurement": "Activity", "setting": "Schistosoma japonicum [18]", "value": "Active"}, {"measurement": "Activity", "setting": "Schistosoma japonicum [19]", "value": "Active"}, {"measurement": "Activity", "setting": "Schistosoma japonicum [20]", "value": "Active"}, {"measurement": "Activity", "setting": "Schistosoma japonicum [21]", "value": "Active"}, {"measurement": "Activity", "setting": "Schistosoma japonicum [22]", "value": "inactive"}, {"measurement": "logP", "setting": "[23]", "value": 5.01}, {"measurement": "IC50", "setting": "Schistosoma japonicum [24]", "value": 8.02, "unit": "µg/mL"}]}
